High-throughput results: PubChem BioAssay, several laboratories
Hck Nef HTS: human Hck-Nef kinase inhibition; 220,000 tested, 0.68% active; Recombinant Hck-YEEI plus Nef, Z-Lyte FRET kinase assay; inhibition, % at 20 µM; AID 463187;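 active = Hck-Nef kinase inhibition above about 50%, limit read from the data; inactive = inhibition below that limit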;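 note: 0% = DMSO with Hck plus Nef and 100% = Hck alone without Nef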
Target sequence (P08631 whole entry, looked up): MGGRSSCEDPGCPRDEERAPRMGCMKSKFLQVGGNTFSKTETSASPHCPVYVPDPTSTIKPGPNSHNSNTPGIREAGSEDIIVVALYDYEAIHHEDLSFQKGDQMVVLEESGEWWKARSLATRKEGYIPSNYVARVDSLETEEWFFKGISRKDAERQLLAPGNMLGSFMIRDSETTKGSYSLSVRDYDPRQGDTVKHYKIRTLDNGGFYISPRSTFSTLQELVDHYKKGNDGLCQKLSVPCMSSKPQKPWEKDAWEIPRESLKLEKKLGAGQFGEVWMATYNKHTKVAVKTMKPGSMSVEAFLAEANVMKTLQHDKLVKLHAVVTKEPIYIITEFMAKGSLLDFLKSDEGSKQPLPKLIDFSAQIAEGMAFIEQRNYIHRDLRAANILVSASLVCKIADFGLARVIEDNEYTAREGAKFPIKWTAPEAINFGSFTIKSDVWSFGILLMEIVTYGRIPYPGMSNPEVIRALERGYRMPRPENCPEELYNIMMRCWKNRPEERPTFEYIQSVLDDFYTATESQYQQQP
Runt-CBFb FRET: Runt domain-CBFb interaction inhibition | 220,000 tested, 0.46% active | AID 1496 | Q01196+Q13951 | inhibition, % at 20 µM | Cerulean-Runt/Venus-CBFb FRET ratio 530/480, 1 h;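 active = inhibition over about 50% at 20 µM in the single-dose screen, limit read from the data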;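 note: 0% = DMSO wells and 100% = excess unlabeled CBFb competitor control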
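Measured by: fluorescence energy transfer, 422 nm excitation, 530/480 nm emission; Assay system: Cerulean-Runt domain; Medium: Tris pH 7.5 buffer with BSA; Measure: loss of energy transfer signal; Controls: 5 µM unlabeled CBFb as full-inhibition high control; Incubation: protein complex preformed 1 h, compound exposure 1 h, room temperature, dark.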
Runt-SMMHC FRET: Runt domain-CBFb-SMMHC interaction inhibition | Q01196+Q13951 | Cerulean-Runt/Venus-CBFb-SMMHC FRET ratio 530/480, 1 h | inhibition, % at 20 µM | 220,000 tested, 0.74% active;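 active = mean inhibition across duplicate retests at 20 µM reaching about 50%, limit read from the data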;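 note: 0% = DMSO wells and 100% = wells with excess untagged CBFb-SMMHC; inhibitors lower the FRET ratio by blocking Runt binding to CBFb-SMMHC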
RanGTP-Imp inh: inhibitors of RanGTP-importin-beta interaction, primary screen, biochemical, FRET, CFP-Ran, YFP-importin-beta, homogeneous; inhibition, % (no concentration beside the values); AID 2216; 300,000 tested, 1.1% active; cell-free CFP-Ran/YFP-importin-beta FRET ratio;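 active = more than half of the replicate wells show a fall in the fluorescence ratio signal beyond about 16%, limit read from the data, passing the limit was not always enough; inconclusive = exactly half of the replicate wells pass the set limit; inactive = fewer than half of replicates pass the limit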;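 note: 0% = DMSO wells and 100% = Ran loaded with GDP instead of GTP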
Hck Nef conf: confirmation of Hck-Nef kinase inhibitors | shares compounds with Hck Nef HTS | Recombinant Hck-YEEI:Nef, Z-Lyte FRET kinase assay | calls only at 10 µM | 1,300 tested, 28% active | AID 463188;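 active = average inhibition of at least 50%, with Z-scores no higher than 3 in both the phospho-tyrosine peptide and fluorescence counterscreens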
* hit, by the source's call; i = inactive; u = inconclusive; x = no result shown; + = active, no number. In the library only some 1.9% were active in any assay of this set; here they are far more common.

SMILES	Hck Nef HTS	Runt-CBFb FRET	Runt-SMMHC FRET	RanGTP-Imp inh	Hck Nef conf
O=c1[nH]c(=S)[nH]c2c1C(c1ccc(Br)cc1)c1c([nH]c(=S)[nH]c1=O)O2	x	x	x	0.1	x
C(=N\Nc1ncnc2nc[nH]c12)/c1cccs1	81.6*	0.7	0.8	-6.4	+
Cc1nc2cc(N3CCCCC3)c(NC(=O)c3ccncc3)cc2c(=O)n1Cc1ccc(Cl)cc1	67.4*	-1.9	2.2	0.6	i
COc1ccc(OC)c(-n2c(N)c(C(=O)NCC3CCCO3)c3nc4ccccc4nc32)c1 (stereo unspecified)	29.1	15.0	34.1	11.0	x
Cc1c(NS(=O)(=O)c2cccs2)cccc1-c1nc2cccnc2s1	5.7	-1.2	-2.3	-4.1	x
CCOc1cc(N2CCOCC2)c(OCC)cc1NC(=O)c1ccccc1C	8.5	0.5	-0.2	-0.2	x
Fc1ccc(/C=N/Nc2ncnc3nc[nH]c23)cc1F	67.5*	-5.4	1.5	0.5	+
COC(=O)/C(C#N)=C/c1c(Oc2cc(C)cc(C)c2)nc2ccccn2c1=O	3.2	2.6	13.1	-7.8	x
CC(C)c1c(C(=O)N/N=C/c2ccc(OCc3ccccc3)cc2)nnn1-c1nonc1N	x	x	x	+	x
O=C1Nc2cc(C(F)(F)F)ccc2N2CCCCC12 (stereo unspecified)	x	x	x	1.2	x
O=C(Nc1cccc(Oc2ccc(C(=O)O)c(C(=O)O)c2)c1)c1ccc(-c2ccccc2)cc1	66.2*	-9.1	-9.2	-10.2	i
N#Cc1c(-c2ccc(F)cc2)ccnc1N1CCOCC1	-14.6	0.3	3.7	0.2	x
CCN(C(=O)COC(=O)c1cc(S(=O)(=O)N(C)C)ccc1Cl)C1CCS(=O)(=O)C1 (stereo unspecified)	x	x	x	4.0	x
Cc1ccc(O)c(N=Cc2cc(Cc3ccccc3)cc([N+](=O)[O-])c2O)c1	61.6*	15.1	-15.1	-1.4	i
C=CCN1C(=O)/C(=C2/Sc3ccccc3N2CCCS(=O)(=O)O)SC1=S	6.5	66.0*	65.3*	45.5*	x
CCc1ccc(NC(=O)CN(c2ccc(OC)cc2)S(=O)(=O)c2c(C)[nH]c(=O)[nH]c2=O)cc1	x	x	x	1.0	x
Cc1ccsc1/C=N/Nc1ncnc2nc[nH]c12	75.6*	1.8	-5.4	-3.4	+
Cc1nc(N)nc(N)c1CCCc1ccc(Cl)c(Cl)c1	x	x	x	-0.4	x
N#Cc1c(-c2ccccc2Cl)c2c([nH]c1=O)-c1ccccc1OC2	146.1*	94.8*	81.6*	131.0*	i
O=C(CCN1CCN(c2ccccc2)CC1)N/N=C/c1ccc(O)c(O)c1O	53.5*	14.5	3.7	-3.8	i
CCOC(=O)N1CC=C2C(C#N)=C(N)C(C#N)(C#N)[C@H](c3ccccc3OCC)[C@H]2C1	5.7	0.2	-0.7	3.4	x
O=c1cc(N2CCC3(CC2)OCCO3)[nH]c(=O)n1-c1ccc(Cl)cc1	-0.6	10.6	32.4	11.9	x
Cc1cc(C)cc(Oc2nc3ccccn3c(=O)c2/C=C(\C#N)C(=O)NC2CCS(=O)(=O)C2)c1 (stereo unspecified)	19.6	88.1*	60.2*	u	x
CCCCN(C)CCOc1ccccc1OCC	59.6*	1.3	1.9	-1.2	i
O=C(O)c1cc2cc(Cl)cc(Cl)c2oc1=O	-1.3	-9.5	-60.0	-2.0	x
SMILES	Hck Nef HTS	Runt-CBFb FRET	Runt-SMMHC FRET	RanGTP-Imp inh	Hck Nef conf
CCOC(=O)c1cc(C#N)c(SCC(N)=O)[nH]c1=O	-3.2	3.6	-33.3	7.9	x
Nc1[nH]c(=O)[nH]c(=O)c1N=Nc1ccc(C(=O)O)cc1	x	x	x	-1.1	x
Cc1cc(NC(=O)c2sccc2C)n(-c2nc3ccccc3[nH]2)n1	25.7	-0.1	-1.3	2.9	x
C=CCn1c(NS(=O)(=O)c2ccccc2)c(S(=O)(=O)c2ccc(C)cc2)c2nc3ccccc3nc21	83.3*	0.6	4.0	75.6*	i
Cc1ccc(NC(=O)C(C)N2CCCC2)cc1Cl (stereo unspecified)	9.3	-1.3	2.9	2.4	x
O=C(Nc1ccc(S(=O)(=O)Nc2ncccn2)cc1)C1CC(=O)N(c2ccc(Cl)cc2)C1 (stereo unspecified)	x	x	x	-3.8	x
Cc1ccc(C2=NN(C(=O)CSc3nc4ncc(Cl)cc4[nH]3)C(c3ccco3)C2)cc1 (stereo unspecified)	76.6*	18.5	26.5	0.4	i
CCCCOC(=O)c1ccc(NC(=O)COC(=O)CSc2nc(C)cc(C)n2)cc1	0.9	-10.4	-5.8	-2.4	x
Cc1c(C)c2cc(Cl)c(OCC(=O)NC3CC(C)(C)NC(C)(C)C3)cc2oc1=O	x	x	x	1.9	x
N#Cc1c(-c2ccncc2)c2c([nH]c1=O)-c1ccccc1OC2	69.7*	11.1	x	55.9*	i
O=C(O)CC1S/C(=N/N=C/c2ccc(-c3ccc(Cl)c([N+](=O)[O-])c3)o2)NC1=O (stereo unspecified)	119.1*	38.4	23.5	4.4	i
O=C(Cc1csc(N2CCOCC2)n1)N/N=C/c1ccc(O)c(O)c1O	65.5*	45.8	26.1	2.7	i
N#CC(C#N)=C1C=C2C=C(N3CCCCCC3)CCC2CC1 (stereo unspecified)	3.4	4.2	82.6*	44.5*	x
COc1ccc(N2CCN(C(=O)c3cc(=O)c4cc(C)ccc4o3)CC2)cc1	x	x	x	-4.6	x
COC(=O)C1=CN(CCOC23CC4CC(CC(C4)C2)C3)C=C(C(=O)OC)C1c1ccsc1	70.1*	13.7	33.5	1.7	i
CC1(C)CC(=O)C2=C(C1)OC(=O)CC2c1cccs1 (stereo unspecified)	17.5	0.9	-1.3	3.6	x
Cc1cccn2c(=O)c3cc(S(=O)(=O)c4ccc(Br)cc4)c(=N)n(C4CCCC4)c3nc12	x	x	x	2.6	x
N#CCc1nc(-c2cc3ccccc3oc2=O)cs1	19.9	2.7	-0.5	176.7*	x
COc1cc2ncnc(NCc3cccs3)c2cc1OC	56.8*	-1.4	-1.3	4.5	i
Cc1ccc(NC(=O)C2C3C=CC4(CN(Cc5cccnc5)C(=O)C24)O3)cc1F (stereo unspecified)	-4.4	1.5	-0.1	1.2	x
Cc1cc(-c2nc3cccnc3s2)ccc1NS(=O)(=O)c1cccs1	94.6*	127.8*	107.3*	91.8*	i
CCOCCCNC(=O)c1cc2c(=O)n3cccc(C)c3nc2s1	x	x	x	-0.9	x
O=c1c(O)cccc2cc(O)c(O)c(O)c12	65.4*	23.5	-3.7	u	+
Cc1ccccc1/C=N/Nc1ncnc2nc[nH]c12	74.8*	-1.4	0.8	1.1	+
CCOc1cc(N2CCOCC2)c(OCC)cc1NC(=O)c1ccc2ccccc2n1	64.2*	2.2	-1.6	-2.4	i
CCc1cc(=O)oc2cc3occ(-c4ccc(OC)c(F)c4)c3cc12	57.5*	-2.8	-5.0	-1.0	i
Cn1cc(Br)c(C(=O)Nc2sc3c(c2C(N)=O)CCC3)n1	-1.2	1.5	-4.7	5.5	x
Cc1noc(NC(=O)c2cccc(Cl)c2Cl)c1C#N	25.2	-0.5	-1.8	4.3	x
N=c1c(C(=O)NCc2ccc3c(c2)OCO3)cc2c(=O)n3ccccc3nc2n1CC1CCCO1 (stereo unspecified)	x	x	x	-13.0	x
